ChEMBL document CHEMBL2062515, “Synthesis and evaluation of novel radioligands for positron emission tomography imaging of metabotropic glutamate receptor subtype 1 (mGluR1) in rodent brain” (J Med Chem, 2012)

Key:
[1] = tested on: Thalamus; experiment: Drug uptake in wild type mouse thalamus at 17 MBq, iv up to 60 mins by PET analysis; type: ADME, organism-based; settings: in vivo, 1 h
[2] = Ratio of drug uptake in cerebellum to pons of Sprague-Dawley rat at 16 MBq administered as bolus infusion; settings: in vivo, iv
[3] = tested on: Heart; experiment: Biodistribution in mouse heart at 4.8 MBq/140 uL, iv after 30 mins by gamma counting; type: ADME, organism-based; settings: in vivo, 0.5 h
Outline: (§1)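 Mice received the radioligand in saline by tail vein (4.8 MBq/140 μL, 40 pmol). Four mice per time point were killed by cervical dislocation at 1, 5, 15, 30 and 60 min. Tissues were removed quickly and counted in an autogamma counter. Data are decay-corrected % injected dose per gram of wet tissue, mean ± SE, n = 4.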

[4] = tested on: Spleen; experiment: Biodistribution in mouse spleen at 4.8 MBq/140 uL, iv after 15 mins by gamma counting; type: ADME, organism-based; settings: in vivo, 0.25 h
Outline: (§2)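 [¹¹C]radioligand in saline (4.8 MBq/140 μL, 40 pmol) injected via tail vein; four mice per time point killed by cervical dislocation at 1, 5, 15, 30, 60 min. Tissues (small intestine including contents) removed, counted in autogamma counter, decay-corrected, expressed as % injected dose per gram wet tissue; mean SE, n = 4.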

[5] = tested on: Mus musculus; experiment: Biodistribution in mouse small intestine at 4.8 MBq/140 uL, iv after 60 mins by gamma counting; type: ADME, organism-based; settings: in vivo, 1 h; outline: as §2
[6] = tested on: Cerebellum; experiment: Drug uptake in Sprague-Dawley rat cerebellum at 16 MBq administered as bolus infusion after 90 mins by PET analysis; type: ADME, organism-based; settings: in vivo, iv, 1.5 h
[7] = tested on: Mus musculus; experiment: Biodistribution in mouse small intestine at 4.8 MBq/140 uL, iv after 15 mins by gamma counting; type: ADME, organism-based; settings: in vivo, 0.25 h; outline: as §2
[8] = tested on: Lung; experiment: Biodistribution in mouse lung at 4.8 MBq/140 uL, iv after 60 mins by gamma counting; type: ADME, organism-based; settings: in vivo, 1 h; outline: as §1
[9] = tested on: Brain; experiment: Biodistribution in mouse brain at 4.8 MBq/140 uL, iv after 60 mins by gamma counting; type: ADME, organism-based; settings: in vivo, 1 h; outline: as §1
[10] = tested on: Cerebellum; experiment: Drug uptake in Sprague-Dawley rat cerebellum at 17 MBq administered as bolus infusion after 45 mins post injection by PET analysis relative to control in presence of N-[4-[6-(isopropylamino)pyrimidin-4-yl]-1,3-thiazol-2-yl]-4-methoxy-N-methylbenzamide; type: ADME, organism-based; settings: in vivo, iv, 0.75 h
[11] = tested on: Muscle tissue; experiment: Biodistribution in mouse muscle at 4.8 MBq/140 uL, iv after 60 mins by gamma counting; type: ADME, organism-based; settings: in vivo, 1 h; outline: as §2
[12] = tested on: Liver; experiment: Biodistribution in mouse liver at 4.8 MBq/140 uL, iv after 15 mins by gamma counting; type: ADME, organism-based; settings: in vivo, 0.25 h; outline: as §1
[13] = tested on: Liver; experiment: Biodistribution in mouse liver at 4.8 MBq/140 uL, iv after 60 mins by gamma counting; type: ADME, organism-based; settings: in vivo, 1 h; outline: as §1
[14] = tested on: Kidney; experiment: Biodistribution in mouse kidney at 4.8 MBq/140 uL, iv after 30 mins by gamma counting; type: ADME, organism-based; settings: in vivo, 0.5 h; outline: as §1
[15] = tested on: Striatum; experiment: Drug uptake in Sprague-Dawley rat striatum at 17 MBq administered as bolus infusion by PET analysis in presence of N-[4-[6-(isopropylamino)pyrimidin-4-yl]-1,3-thiazol-2-yl]-4-methoxy-N-methylbenzamide; type: ADME, organism-based; settings: in vivo, iv
[16] = tested on: Lung; experiment: Biodistribution in mouse lung at 4.8 MBq/140 uL, iv after 30 mins by gamma counting; type: ADME, organism-based; settings: in vivo, 0.5 h; outline: as §1
[17] = tested on: Blood; experiment: Biodistribution in mouse blood at 4.8 MBq/140 uL, iv after 60 mins by gamma counting; type: ADME, organism-based; settings: in vivo, 1 h; outline: as §1
[18] = tested on: Blood; experiment: Biodistribution in mouse blood at 4.8 MBq/140 uL, iv after 1 min by gamma counting; type: ADME, organism-based; settings: in vivo; outline: as §1
[19] = tested on: Blood; experiment: Biodistribution in mouse blood at 4.8 MBq/140 uL, iv after 15 mins by gamma counting; type: ADME, organism-based; settings: in vivo, 0.25 h; outline: as §1
[20] = tested on: Mus musculus; experiment: Biodistribution in mouse testis at 4.8 MBq/140 uL, iv after 1 min by gamma counting; type: ADME, organism-based; settings: in vivo; outline: as §2
[21] = tested on: Brain; experiment: Biodistribution in mouse brain at 4.8 MBq/140 uL, iv after 30 mins by gamma counting; type: ADME, organism-based; settings: in vivo, 0.5 h; outline: as §1
[22] = tested on: Spleen; experiment: Biodistribution in mouse spleen at 4.8 MBq/140 uL, iv after 60 mins by gamma counting; type: ADME, organism-based; settings: in vivo, 1 h; outline: as §2
[23] = tested on: Brain; experiment: Biodistribution in mouse brain at 4.8 MBq/140 uL, iv after 15 mins by gamma counting; type: ADME, organism-based; settings: in vivo, 0.25 h; outline: as §1
[24] = tested on: Thalamus; experiment: Drug uptake in Sprague-Dawley rat thalamus at 17 MBq administered as bolus infusion by PET analysis in presence of N-[4-[6-(isopropylamino)pyrimidin-4-yl]-1,3-thiazol-2-yl]-4-methoxy-N-methylbenzamide; type: ADME, organism-based; settings: in vivo, iv
[25] = tested on: Striatum; experiment: Drug uptake in Sprague-Dawley rat striatum at 16 MBq administered as bolus infusion after 45 mins by PET analysis; type: ADME, organism-based; settings: in vivo, iv, 0.75 h
[26] = tested on: Thalamus; experiment: Drug uptake in Sprague-Dawley rat thalamus at 16 MBq administered as bolus infusion after 45 mins by PET analysis; type: ADME, organism-based; settings: in vivo, iv, 0.75 h
[27] = tested on: Kidney; experiment: Biodistribution in mouse kidney at 4.8 MBq/140 uL, iv after 60 mins by gamma counting; type: ADME, organism-based; settings: in vivo, 1 h; outline: as §1
[28] = tested on: Heart; experiment: Biodistribution in mouse heart at 4.8 MBq/140 uL, iv after 60 mins by gamma counting; type: ADME, organism-based; settings: in vivo, 1 h; outline: as §1
[29] = tested on: Kidney; experiment: Biodistribution in mouse kidney at 4.8 MBq/140 uL, iv after 1 min by gamma counting; type: ADME, organism-based; settings: in vivo; outline: as §1
[30] = Ratio of drug uptake in thalamus to pons of Sprague-Dawley rat at 16 MBq administered as bolus infusion; settings: in vivo, iv
[31] = tested on: Mus musculus; experiment: Biodistribution in mouse testis at 4.8 MBq/140 uL, iv after 60 mins by gamma counting; type: ADME, organism-based; settings: in vivo, 1 h; outline: as §2
[32] = tested on: Cerebellum; experiment: Drug uptake in wild type mouse cerebellum at 17 MBq, iv up to 60 mins by PET analysis; type: ADME, organism-based; settings: in vivo, 1 h
[33] = tested on: Cerebellum; experiment: Drug uptake in Sprague-Dawley rat cerebellum at 17 MBq administered as bolus infusion by PET analysis in presence of JNJ16259685; type: ADME, organism-based; settings: in vivo, iv
[34] = tested on: Spleen; experiment: Biodistribution in mouse spleen at 4.8 MBq/140 uL, iv after 5 mins by gamma counting; type: ADME, organism-based; settings: in vivo; outline: as §2
[35] = tested on: Blood; experiment: Biodistribution in mouse blood at 4.8 MBq/140 uL, iv after 30 mins by gamma counting; type: ADME, organism-based; settings: in vivo, 0.5 h; outline: as §1
[36] = tested on: Spleen; experiment: Biodistribution in mouse spleen at 4.8 MBq/140 uL, iv after 30 mins by gamma counting; type: ADME, organism-based; settings: in vivo, 0.5 h; outline: as §2
[37] = tested on: Mus musculus; experiment: Biodistribution in mouse testis at 4.8 MBq/140 uL, iv after 15 mins by gamma counting; type: ADME, organism-based; settings: in vivo, 0.25 h; outline: as §2
[38] = tested on: Mus musculus; experiment: Biodistribution in mouse small intestine at 4.8 MBq/140 uL, iv after 30 mins by gamma counting; type: ADME, organism-based; settings: in vivo, 0.5 h; outline: as §2
[39] = tested on: Mus musculus; experiment: Biodistribution in mouse small intestine at 4.8 MBq/140 uL, iv after 5 mins by gamma counting; type: ADME, organism-based; settings: in vivo; outline: as §2
[40] = tested on: Muscle tissue; experiment: Biodistribution in mouse muscle at 4.8 MBq/140 uL, iv after 5 mins by gamma counting; type: ADME, organism-based; settings: in vivo; outline: as §2
[41] = tested on: Kidney; experiment: Biodistribution in mouse kidney at 4.8 MBq/140 uL, iv after 15 mins by gamma counting; type: ADME, organism-based; settings: in vivo, 0.25 h; outline: as §1
[42] = tested on: Liver; experiment: Biodistribution in mouse liver at 4.8 MBq/140 uL, iv after 5 mins by gamma counting; type: ADME, organism-based; settings: in vivo; outline: as §1
[43] = tested on: Liver; experiment: Biodistribution in mouse liver at 4.8 MBq/140 uL, iv after 1 min by gamma counting; type: ADME, organism-based; settings: in vivo; outline: as §1

Drug uptake [1]: Active
Ratio [2]: 6.98
Drug uptake [3]: 0.91 % ID/g
Drug uptake [4]: 1.98 % ID/g
Drug uptake [5]: 3.97 % ID/g
Drug uptake [6]: 90%
Drug uptake [7]: 4.98 % ID/g
Drug uptake [8]: 1.57 % ID/g
Drug uptake [9]: 1.85 % ID/g
Drug uptake [10]: Active
Drug uptake [11]: 0.52 % ID/g
Drug uptake [12]: 5.57 % ID/g
Drug uptake [13]: 3.97 % ID/g
Drug uptake [14]: 3.32 % ID/g
Drug uptake [15]: Not Active
Drug uptake [16]: 1.92 % ID/g
Drug uptake [17]: 0.64 % ID/g
Drug uptake [18]: 3.79 % ID/g
Drug uptake [19]: 0.96 % ID/g
Drug uptake [20]: 0.72 % ID/g
Drug uptake [21]: 2.38 % ID/g
Drug uptake [22]: 2.36 % ID/g
Drug uptake [23]: 3.14 % ID/g
Drug uptake [24]: Not Active
Drug uptake [25]: Active
Drug uptake [26]: Active
Drug uptake [27]: 2.92 % ID/g
Drug uptake [28]: 0.81 % ID/g
Drug uptake [29]: 8.67 % ID/g
Ratio [30]: 5.05
Drug uptake [31]: 0.33 % ID/g
Drug uptake [32]: Active
Drug uptake [33]: Not Active
Drug uptake [34]: 1.96 % ID/g
Drug uptake [35]: 0.67 % ID/g
Drug uptake [36]: 2.14 % ID/g
Drug uptake [37]: 0.54 % ID/g
Drug uptake [38]: 4.07 % ID/g
Drug uptake [39]: 4.55 % ID/g
Drug uptake [40]: 1.22 % ID/g
Drug uptake [41]: 3.78 % ID/g
Drug uptake [42]: 8.34 % ID/g
Drug uptake [43]: 8.16 % ID/g
SMILES: CC(C)Nc1cc(-c2csc(N(C)C(=O)c3ccc(O[11CH3])cc3)n2)ncn1
